# Laboratory results from ChEMBL document CHEMBL2046427, “Nonhematotoxic naphthalene diimide modified by polyamine: synthesis and biological evaluation” (J Med Chem, 2012).
# Active and inactive are the calls of the source. The calls are words filed in the database; no cut-off is given here.
# Columns and labels:
# HepG2 [1] = experiment: Cytotoxicity against human HepG2 cells after 48 hrs by MTT assay; assay type: functional, cell-based; conditions: HepG2, 48 h
# How it was run: (§1)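 MTT conversion assay at 37 °C, 5% CO₂. […] Inhibition relative to untreated cells as 100%; IC50 by linear regression, mean of three independent experiments.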
# MDA-MB-231 = experiment: Cytotoxicity against human MDA-MB-231 cells after 48 hrs by MTT assay; assay type: functional, cell-based; conditions: MDA-MB-231, 48 h; how it was run: as §1
# HCT-116 = experiment: Cytotoxicity against human HCT116 cells after 48 hrs by MTT assay; assay type: functional, cell-based; conditions: HCT-116, 48 h; how it was run: as §1
# HepG2 [2] = experiment: Cytotoxicity against human HepG2 cells assessed as cell nuclear shrinkage after 48 hrs by Hoechst 33342-based fluorescence-based high-content screening assay; assay type: functional
# How it was run: (§2)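 HepG2 seeded 5 × 10³/well; after 12 h treated at 1, 5, 10, 15 and 30 μM for 48 h. Multiparameter cytotoxicity kit staining imaged by high-content screening: Hoechst 33342 for nuclear morphology, permeability dye (green nuclei) for membrane integrity, mitochondrial potential dye, and a weak-base dye for lysosomal mass/pH.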
# HepG2 [3] = experiment: Cytotoxicity against human HepG2 cells assessed as mitochondrial permeability augmentation after 48 hrs by fluorescence-based high-content screening assay; assay type: functional, cell-based; how it was run: as §2
# HepG2 [4] = experiment: Cytotoxicity against human HepG2 cells assessed as decrease in mitochondrial membrane potential after 48 hrs by fluorescence-based high-content screening assay; assay type: functional, cell-based; how it was run: as §2
# HepG2 [5] = experiment: Cytotoxicity against human HepG2 cells assessed as acruement in lysosomal mass/pH after 48 hrs by fluorescence-based high-content screening assay; assay type: functional, cell-based; how it was run: as §2
# HepG2 [6] = experiment: Cytotoxicity in human HepG2 cells assessed as loss of cell membrane integrity at 10 uM after 48 hrs by fluorescence-based high-content screening assay; assay type: functional
# HepG2 [7] = experiment: Cytotoxicity in human HepG2 cells assessed as gain in lysosomal mass/pH at 10 uM after 48 hrs by fluorescence-based high-content screening assay; assay type: functional, cell-based
# HepG2 [8] = experiment: Cytotoxicity in human HepG2 cells assessed as mitochondrial membrane damage at 10 uM after 48 hrs by fluorescence-based high-content screening assay; assay type: functional, cell-based
# HepG2 [9] = experiment: Cytotoxicity in human HepG2 cells assessed as decrease in mitochondrial membrane potential at 10 uM after 48 hrs by fluorescence-based high-content screening assay; assay type: functional, cell-based
# HepG2 [10] = experiment: Induction of apoptosis in human HepG2 cells assessed as phosphatidylserine externalisation at 10 uM after 48 hrs by annexinV/FITC-based high-content screening assay; assay type: functional, cell-based
# How it was run: (§3)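 HepG2 in 24-well plates treated at 10 μM for 48 h, harvested and stained with annexin V–FITC/propidium iodide kit or cleaved caspase 3 indirect immunofluorescence. Imaging by high-content screening with target-activation analysis; comparison against control.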
# HepG2 [11] = experiment: Induction of apoptosis in human HepG2 cells assessed as caspase 3 activation at 10 uM after 48 hrs by indirect immunofluorescence method; assay type: functional, cell-based; how it was run: as §3
# HepG2 [12] = experiment: Induction of apoptosis in human HepG2 cells assessed as reactive oxygen species generation at 10 uM after 48 hrs by […]-based staining; assay type: functional, cell-based
# How it was run: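 HepG2 given 10 μM for 48 h; intracellular ROS by DCFH-DA staining imaged by high-content screening, compared with untreated control.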
# H22 [13] = experiment: Antitumor activity against mouse H22 cells xenografted in Kunming mouse assessed as tumor growth inhibition at 0.2 mg/kg, iv administered on day 8 post-tumor injection for 7 days measured on day 16 relative to vehicle treated control; assay type: functional; conditions: read-out: GI
# How it was run: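 Male Kunming mice, 5 weeks, 18−22 g, injected sc with 2 × 10⁶ H22 cells. From day 8, randomized groups got caudal vein injection (0.2 or 5 mg/kg, or physiologic saline) for 7 consecutive days. On day 16 tumours excised and weighed; inhibitory rate (%) = [(A − B)/A] × 100 using mean tumour weights of control (A) and treated (B). Tumours formalin-fixed, H&E-stained.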
# H22 [14] = experiment: Antitumor activity against mouse H22 cells xenografted in Kunming mouse assessed as decrease in cell survival at 0.2 mg/kg, iv administered on day 8 post-tumor injection for 7 days measured on day 16 by hematoxylin and eosin staining relative to vehicle treated control; assay type: functional, organism-based; design: dose 0.2 mg/kg
# H22 [15] = experiment: Antitumor activity against mouse H22 cells xenografted in Kunming mouse assessed as median survival time at 0.2 […], iv administered 24 hrs post-tumor injection for 7 days (reference value: 12.7 +/- 2.5 days); assay type: functional
# How it was run: (§4)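 Kunming mice bearing H22 cells; iv (caudal vein) dosing or physiologic saline control started 24 h after inoculation and given for 7 consecutive days. Median survival time recorded per group; activity judged as increase in lifespan versus saline control.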
# H22 [16] = experiment: Antitumor activity against mouse H22 cells xenografted in Kunming mouse assessed as median survival time at 0.2 […], iv administered 24 hrs post-tumor injection for 7 days relative to vehicle treated control; assay type: functional; how it was run: as §4
# H22 [17] = experiment: Antimetastatic activity against mouse H22 cells xenografted in Kunming mouse assessed as decrease in lung tumor burden at 0.2 mg/kg, iv administered on day 11 post-tumor injection for 7 days measured on day 18 relative to vehicle treated control; assay type: functional, organism-based; design: dose 0.2 mg/kg
# H22 [18] = experiment: Antimetastatic activity against mouse H22 cells xenografted in Kunming mouse assessed as decrease in lung metastasis focuses at 0.2 mg/kg, iv administered on day 11 post-tumor injection for 7 days measured on day 18 relative to vehicle treated control; assay type: functional, organism-based; design: dose 0.2 mg/kg
# H22 [19] = experiment: Antimetastatic activity against mouse H22 cells xenografted in Kunming mouse assessed as tumor weight at 0.2 mg/kg, iv administered on day 11 post-tumor injection for 7 days measured on day 18 (reference value: 0.34 +/- 0.15 g); assay type: functional
# Mus musculus [20] = experiment: Toxicity in mouse H22 cells bearing Kunming mouse assessed as weight loss at 0.2 mg/kg, iv administered for 7 days measured on day 8 relative to vehicle treated control; assay type: organism-based; design: dose 0.2 mg/kg, route intravenous; conditions: in vivo, 168 h
# How it was run: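 Body weight tracked during 7 consecutive days of daily iv dosing in tumour-bearing Kunming mice, with saline controls; animals killed on day 8.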
# Mus musculus [21] = experiment: Toxicity in mouse H22 cells bearing Kunming mouse assessed as decrease in platelet number at 0.2 mg/kg, iv administered for 7 days measured on day 8 relative to vehicle treated control; assay type: organism-based; design: dose 0.2 mg/kg, route intravenous; conditions: in vivo, 168 h
# How it was run: (§5)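 Tumour-bearing Kunming mice (10/group) dosed iv daily for 7 days, then killed on day 8. Blood and bone marrow counted on a Coulter counter for platelets, RBC, WBC and marrow cells. Spleen and thymus weighed; organ index (%) = (organ weight/body weight) × 100. Mean ± SD; Student's t test or ANOVA with q test versus saline.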
# Mus musculus [22] = experiment: Toxicity in mouse H22 cells bearing Kunming mouse assessed as decrease in red blood cells number at 0.2 mg/kg, iv administered for 7 days measured on day 8 relative to vehicle treated control; assay type: organism-based; design: dose 0.2 mg/kg, route intravenous; conditions: in vivo, 168 h; how it was run: as §5
# Mus musculus [23] = experiment: Toxicity in mouse H22 cells bearing Kunming mouse assessed as decrease in white blood cells number at 0.2 mg/kg, iv administered for 7 days measured on day 8 relative to vehicle treated control; assay type: organism-based; design: dose 0.2 mg/kg, route intravenous; conditions: in vivo, 168 h; how it was run: as §5
# Mus musculus [24] = experiment: Hematotoxicity in mouse H22 cells bearing Kunming mouse assessed as decrease in bone marrow cell numbers at 0.2 mg/kg, iv administered for 7 days measured on day 8 relative to vehicle treated control; assay type: organism-based; design: dose 0.2 mg/kg, route intravenous; conditions: in vivo, 168 h; how it was run: as §5
# Mus musculus [25] = experiment: Toxicity in mouse H22 cells bearing Kunming mouse assessed as change in spleen index number at 0.2 mg/kg, iv administered for 7 days measured on day 8 relative to vehicle treated control; assay type: organism-based; design: dose 0.2 mg/kg, route intravenous; conditions: in vivo, 168 h; how it was run: as §5
# Mus musculus [26] = experiment: Toxicity in mouse H22 cells bearing Kunming mouse assessed as change in thymus index number at 0.2 mg/kg, iv administered for 7 days measured on day 8 relative to vehicle treated control; assay type: organism-based; design: dose 0.2 mg/kg, route intravenous; conditions: in vivo, 168 h; how it was run: as §5
# Mus musculus [27] = experiment: Toxicity in mouse H22 cells bearing Kunming mouse assessed pathological changes in spleen at 0.2 mg/kg, iv administered for 7 days measured on day 8 by hematoxylin and eosin staining relative to vehicle treated control; assay type: organism-based; design: dose 0.2 mg/kg, route intravenous; conditions: in vivo, 168 h
# Mus musculus [28] = experiment: Toxicity in mouse H22 cells bearing Kunming mouse assessed pathological changes in heart at 0.2 mg/kg, iv administered for 7 days measured on day 8 by hematoxylin and eosin staining relative to vehicle treated control; assay type: organism-based; design: dose 0.2 mg/kg, route intravenous; conditions: in vivo, 168 h
# Mus musculus [29] = experiment: Toxicity in mouse H22 cells bearing Kunming mouse assessed pathological changes in liver at 0.2 mg/kg, iv administered for 7 days measured on day 8 by hematoxylin and eosin staining relative to vehicle treated control; assay type: organism-based; design: dose 0.2 mg/kg, route intravenous; conditions: in vivo, 168 h
# Mus musculus [30] = experiment: Toxicity in mouse H22 cells bearing Kunming mouse assessed pathological changes in lung at 0.2 mg/kg, iv administered for 7 days measured on day 8 by hematoxylin and eosin staining relative to vehicle treated control; assay type: organism-based; design: dose 0.2 mg/kg, route intravenous; conditions: in vivo, 168 h
# Mus musculus [31] = experiment: Toxicity in mouse H22 cells bearing Kunming mouse assessed pathological changes in kidney at 0.2 mg/kg, iv administered for 7 days measured on day 8 by hematoxylin and eosin staining relative to vehicle treated control; assay type: organism-based; design: dose 0.2 mg/kg, route intravenous; conditions: in vivo, 168 h
# Mus musculus [32] = experiment: Toxicity in mouse H22 cells bearing Kunming mouse assessed pathological changes in brain at 0.2 mg/kg, iv administered for 7 days measured on day 8 by hematoxylin and eosin staining relative to vehicle treated control; assay type: organism-based; design: dose 0.2 mg/kg, route intravenous; conditions: in vivo, 168 h
smiles,measurement,setting,value
Cl.NCCCNCCCCNCCCN1C(=O)c2ccc3c4c(ccc(c24)C1=O)C(=O)N(CCCNCCCCNCCCN)C3=O,IC50,HepG2 [1],1220 nM
same,IC50,MDA-MB-231,450 nM
same,IC50,HCT-116,130 nM
same,Activity,HepG2 [2],Dose-dependent effect
same,Activity,HepG2 [3],Dose-dependent effect
same,Activity,HepG2 [4],Dose-dependent effect
same,Activity,HepG2 [5],Dose-dependent effect
same,Activity,HepG2 [6],Active
same,Activity,HepG2 [7],Active
same,Activity,HepG2 [8],Active
same,Activity,HepG2 [9],Active
same,Activity,HepG2 [10],Active
same,Activity,HepG2 [11],Active
same,Activity,HepG2 [12],Active
same,inhibition in vivo at 0.2 mg/kg,H22 [13],51.8%
same,Activity,H22 [14],Active
same,MST,H22 [15],29.8 days
same,Ratio,H22 [16],2.3
same,Activity,H22 [17],Active
same,Activity,H22 [18],Active
same,Activity,H22 [19],0.17 g
same,Activity,Mus musculus [20],Non-toxic
same,Activity,Mus musculus [21],Non-toxic
same,Activity,Mus musculus [22],Non-toxic
same,Activity,Mus musculus [23],Non-toxic
same,Activity,Mus musculus [24],Non-toxic
same,Activity,Mus musculus [25],Non-toxic
same,Activity,Mus musculus [26],Non-toxic
same,Activity,Mus musculus [27],Non-toxic
same,Activity,Mus musculus [28],Non-toxic
same,Activity,Mus musculus [29],Non-toxic
same,Activity,Mus musculus [30],Non-toxic
same,Activity,Mus musculus [31],Non-toxic
same,Activity,Mus musculus [32],Non-toxic
